Measured values taken from ChEMBL document CHEMBL4376860, “Discovery of Novel Dual Poly(ADP-ribose)polymerase and Phosphoinositide 3-Kinase Inhibitors as a Promising Strategy for Cancer Therapy” (J Med Chem, 2020).
Calls of active or inactive are those of the source. The calls are words filed in the database; no cut-off is given here.

Assays:
[1] = tested on: Ramos; test: Antiproliferative activity against human Ramos cells measured after 7 days by Celltiter-glo assay; type: functional, cell-based; details: 168 h
In short: (§1)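 Cells maintained in RPMI1640 with 10% FBS at 37 °C, 5% CO2. Seeded the day before dosing, grown 12 h, then exposed to graded compound concentrations for 7 days. CellTiter-Glo reagent added, 10 min at room temperature, luminescence read. Inhibition % = (1-(RLU compound - RLU blank)/(RLU DMSO - RLU blank))×100. IC50 from nonlinear regression, normalized dose-response fit.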

[2] = tested on: MDA-MB-468; test: Inhibition of PI3K in human MDA-MB-468 cells assessed as reduction in BRCA2 mRNA level at 1 uM by Trizol reagent-based RT-PCR analysis; type: cell-based
In short: (§2)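 Total RNA from treated MDA-MB-468 cells extracted with TRIzol. BRCA1 or BRCA2 mRNA quantified by real-time PCR with GAPDH as internal control. Results given as fold change relative to the internal control. Mean ± SD of three independent experiments.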

[3] = tested on: MDA-MB-468; test: Induction of apoptosis in human MDA-MB-468 cells assessed as early apoptotic cells at 1 uM measured after 72 hrs by Annexin V-FITC/propidium iodide staining based flow cytometry (reference value: 3.88%); type: functional
[4] = tested on: Mus musculus; test: In vivo activation of ERK in BALB/c mouse xenografted with human MDA-MB-468 cells assessed as increase in ERK autophosphorylation at T202 residue at 50 mg/kg, ip administered every 2 days for 34 days measured post-last dose by Western blot analysis; type: functional, organism-based
[5] = tested on: A2780; test: Antiproliferative activity against human A2780 cells measured after 7 days by Celltiter-glo assay; type: functional, cell-based; details: A2780, 168 h; in short: as §1
[6] = tested on: DU-145; test: Antiproliferative activity against human DU145 cells measured after 7 days by Celltiter-glo assay; type: functional, cell-based; details: DU-145, 168 h; in short: as §1
[7] = tested on: A549; test: Antiproliferative activity against human A549 cells measured after 7 days by Celltiter-glo assay; type: functional, cell-based; details: A549, 168 h; in short: as §1
[8] = tested on: MDA-MB-468; test: Induction of DNA damage in human MDA-MB-468 cells at 1 uM measured after 72 hrs by comet assay; type: functional, cell-based
In short: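 MDA-MB-468 cells treated for 72 h, harvested and run in a neutral comet assay. Ethidium bromide staining after electrophoresis. About 200 cell images per group analysed with CASP. DNA damage scored as tail intensity (percentage DNA in tail) and olive tail moment. Mean ± SD of three independent experiments.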

[9] = tested on: SW-620; test: Antiproliferative activity against human SW620 cells measured after 7 days by Celltiter-glo assay; type: functional, cell-based; details: SW-620, 168 h; in short: as §1
[10] = tested on: MDA-MB-468; test: Inhibition of PI3K in human MDA-MB-468 cells assessed as reduction in RAD51 foci formation at 1 uM measured after 72 hrs by DAPI staining based immunofluorescence microscopic analysis; type: cell-based
In short: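 RAD51 foci in MDA-MB-468 cells on coverslips after 72 h drug exposure. Cells fixed (3% formaldehyde), permeabilized (0.1% Triton X-100), blocked in 10% FBS/PBS, incubated overnight at 4 °C with rabbit anti-RAD51 polyclonal, then secondary antibody plus DAPI. Foci and percent positive cells (>5 foci per cell) counted from about 200 cells. Mean ± SD of three independent experiments.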

[11] = tested on: MDA-MB-231; test: Antiproliferative activity against human MDA-MB-231 cells measured after 7 days by Celltiter-glo assay; type: functional, cell-based; details: MDA-MB-231, 168 h; in short: as §1
[12] = tested on: Jurkat; test: Antiproliferative activity against human Jurkat cells measured after 7 days by Celltiter-glo assay; type: functional, cell-based; details: 168 h; in short: as §1
[13] = tested on: MDA-MB-468; test: Antiproliferative activity against human MDA-MB-468 cells measured after 7 days by Celltiter-glo assay; type: functional, cell-based; details: MDA-MB-468, 168 h; in short: as §1
[14] = tested on: MDA-MB-468; test: Induction of apoptosis in human MDA-MB-468 cells assessed as late apoptotic cells at 1 uM measured after 72 hrs by Annexin V-FITC/propidium iodide staining based flow cytometry (reference value: 0.78%); type: functional
[15] = tested on: CAKI-1; test: Antiproliferative activity against human CAKI-1 cells measured after 7 days by Celltiter-glo assay; type: functional, cell-based; details: CAKI-1, 168 h; in short: as §1
[16] = tested on: MDA-MB-468; test: Induction of apoptosis in human MDA-MB-468 cells assessed as necrotic cells at 1 uM measured after 72 hrs by Annexin V-FITC/propidium iodide staining based flow cytometry (reference value: 0.13%); type: functional
[17] = target: Phosphatidylinositol 4,5-bisphosphate 3-kinase catalytic subunit gamma isoform (Homo sapiens, UniProt P48736); test: Inhibition of PI3Kgamma (unknown origin) using PIP2 as substrate measured after 1 hr by ADP-glo plus luminescence assay
[18] = tested on: HCT-116; test: Antiproliferative activity against human HCT116 cells measured after 7 days by Celltiter-glo assay; type: functional, cell-based; details: HCT-116, 168 h; in short: as §1
[19] = tested on: BXPC-3; test: Antiproliferative activity against human BxPC3 cells measured after 7 days by Celltiter-glo assay; type: functional, cell-based; details: BXPC-3, 168 h; in short: as §1
[20] = tested on: HCC1937; test: Antiproliferative activity against human HCC1937 cells measured after 7 days by Celltiter-glo assay; type: functional, cell-based; details: HCC1937, 168 h; in short: as §1
[21] = tested on: MDA-MB-468; test: Induction of apoptosis in human MDA-MB-468 cells assessed as viable cells at 1 uM measured after 72 hrs by Annexin V-FITC/propidium iodide staining based flow cytometry (reference value: 95.2%); type: functional; details: MDA-MB-468, 72 h, read-out: Activity
[22] = tested on: MDA-MB-468; test: Inhibition of PI3K in human MDA-MB-468 cells assessed as reduction in BRCA1 mRNA level at 1 uM by Trizol reagent-based RT-PCR analysis; type: cell-based; in short: as §2
[23] = tested on: MDA-MB-468; test: Inhibition of PI3K in human MDA-MB-468 cells assessed as reduction in BRCA2 mRNA level at 1 uM in presence of PARP inhibitor olaparib by Trizol reagent-based RT-PCR analysis; type: cell-based; in short: as §2
[24] = tested on: A2780; test: cells; details: Homo sapiens, A2780, 168 h, read-out: pIC50 (converted)
[25] = tested on: MDA-MB-468; test: Induction of apoptosis in human MDA-MB-468 cells assessed as late apoptotic cells at 1 uM measured after 72 hrs in presence of PARP inhibitor olaparib by Annexin V-FITC/propidium iodide staining based flow cytometry (reference value: 0.78%); type: functional
[26] = tested on: HCC1937; test: cells; details: Homo sapiens, HCC1937, 168 h, read-out: pIC50 (converted)
[27] = tested on: Ramos; test: cells; details: Homo sapiens, 168 h, read-out: pIC50 (converted)
[28] = tested on: MDA-MB-231; test: cells; details: Homo sapiens, MDA-MB-231, 168 h, read-out: pIC50 (converted)
[29] = tested on: CAKI-1; test: cells; details: Homo sapiens, CAKI-1, 168 h, read-out: pIC50 (converted)
[30] = Toxicity in BALB/c mouse xenografted with human MDA-MB-468 cells assessed as mortality at 27.5 mg/kg, ip administered every 2 days for 34 days; type: organism-based; details: in vivo
In short: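 Nude mice bearing subcutaneous right-flank MDA-MB-468 tumours (2 × 10^6 exponential-phase cells implanted). Randomised at about 100 mm³ tumour volume; 6 mice per group. Dosed ip every 2 days for 34 days. Vehicle controls received PBS with 5% DMSO. Body weight and tumour size recorded every 2 days; tumour volume calculated as ab²/2 from caliper diameters.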

Sequence of Phosphatidylinositol 4,5-bisphosphate 3-kinase catalytic subunit gamma isoform (P48736 whole entry, canonical isoform): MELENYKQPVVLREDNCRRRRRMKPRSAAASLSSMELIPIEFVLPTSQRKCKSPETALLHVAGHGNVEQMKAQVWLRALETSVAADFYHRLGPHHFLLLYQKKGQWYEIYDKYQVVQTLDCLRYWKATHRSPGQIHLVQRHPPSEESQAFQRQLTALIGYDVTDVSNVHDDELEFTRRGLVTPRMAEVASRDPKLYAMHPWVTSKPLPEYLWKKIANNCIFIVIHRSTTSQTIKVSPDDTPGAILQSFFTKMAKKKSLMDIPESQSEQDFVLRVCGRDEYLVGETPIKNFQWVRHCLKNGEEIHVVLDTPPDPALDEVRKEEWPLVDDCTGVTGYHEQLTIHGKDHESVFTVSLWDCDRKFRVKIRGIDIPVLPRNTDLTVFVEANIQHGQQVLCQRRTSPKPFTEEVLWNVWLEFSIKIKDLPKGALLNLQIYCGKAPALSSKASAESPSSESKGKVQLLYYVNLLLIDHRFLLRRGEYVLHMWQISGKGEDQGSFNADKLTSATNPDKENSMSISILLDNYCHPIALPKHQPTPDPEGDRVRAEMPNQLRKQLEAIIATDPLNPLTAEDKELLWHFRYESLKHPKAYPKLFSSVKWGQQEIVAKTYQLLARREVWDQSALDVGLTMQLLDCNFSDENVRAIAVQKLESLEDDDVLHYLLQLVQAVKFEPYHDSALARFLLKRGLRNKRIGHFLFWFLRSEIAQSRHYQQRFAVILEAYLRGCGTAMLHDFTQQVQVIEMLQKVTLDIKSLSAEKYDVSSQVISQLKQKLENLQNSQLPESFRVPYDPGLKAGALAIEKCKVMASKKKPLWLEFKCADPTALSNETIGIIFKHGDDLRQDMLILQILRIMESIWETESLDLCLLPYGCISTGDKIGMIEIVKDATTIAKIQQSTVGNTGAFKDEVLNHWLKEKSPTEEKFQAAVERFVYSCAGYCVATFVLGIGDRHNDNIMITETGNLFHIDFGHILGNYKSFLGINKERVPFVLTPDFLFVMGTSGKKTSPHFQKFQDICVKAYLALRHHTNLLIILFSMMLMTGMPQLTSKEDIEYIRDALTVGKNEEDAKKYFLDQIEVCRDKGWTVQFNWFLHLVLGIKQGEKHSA

Compound	IC50 [1]	inhibition [2]	Activity [3]	IC50 [5]	IC50 [6]	IC50 [7]	Activity [8]	IC50 [9]	inhibition [10]	IC50 [11]	IC50 [12]	IC50 [13]	Activity [14]	IC50 [15]	Activity [16]	IC50 [18]	IC50 [19]	IC50 [20]	viability at 1 µM [21]	inhibition [22]	also measured
Nc1cc(C(F)(F)F)c(-c2nc3c(c(N4CCOCC4)n2)CCN(C(=O)c2cc(Cc4n[nH]c(=O)c5ccccc45)ccc2F)C3)cn1	1.07 µM	Active	21.9%	0.398 µM	0.891 µM	0.537 µM	Active	2.82 µM	Active	1 µM	0.933 µM	0.977 µM	21%	0.955 µM	1.44%	0.871 µM	1.07 µM	1.05 µM	55.7%	Active	Activity [4]: Active; IC50 [17]: 0.832 µM
Nc1cc(C(F)(F)F)c(-c2cc(N3CCOCC3)nc(N3CCOCC3)n2)cn1 [BUPARLISIB]	3.63 µM	Active	6.13%	0.417 µM	3.8 µM	1.7 µM	Active	5.13 µM	Active	6.03 µM	1.41 µM	3.98 µM	1.82%	2.75 µM	0.16%	3.63 µM	4.07 µM	6.31 µM	91.9%	Active	inhibition [23]: Active; IC50 [24]: 0.347 µM; Activity [25]: 7.84%; IC50 [26]: 1.7 µM; IC50 [27]: 1.17 µM; IC50 [28]: 1.58 µM; IC50 [29]: 1.86 µM; Activity [30]: Non-Toxic
